In PubChem BioAssay:
Calls of active or inactive are those of the source.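 The calls were made as follows, unless noted: active = NADPH fluorescence slope more negative than the mean of all samples by about 3 SD, 99.7% confidence; inactive = the rest.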

Tests used:
[1] = inhibitors of TNFa-induced NFkB p65 translocation, primary screen, imaging, HUVEC, MLSMR starter and 10KST1 sets (AID 438;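 active = inhibition above 20% together with a positive visual image hit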;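 also: compound added about 3h40 before a 20 min TNFalpha stimulation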;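 as to inhibition: signal is the nuclear over cytoplasmic p65 intensity ratio per well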); conditions: HUVEC TNFa-induced p65 nuclear translocation; cell count: measured here: nuclei count (cytotoxicity indicator), at 2.08 µM; inhibition: at 2 µM, stronger effect = higher value, 0% TNFa-plus-vehicle, 100% no-TNFa wells
[2] = inhibitors of E-selectin induction by TNFa, primary screen, imaging, HUVEC, immunofluorescence, MLSMR starter and 10KST1 sets (AID 487;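 active = visually confirmed hit in the image check and inhibition above 20%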;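 as to inhibition: signal is fraction of cell area covered by stained E-selectin grains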;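 as to nuclei count: 100% = median nuclei count of all wells on the same plate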); conditions: HUVEC TNFalpha-induced E-selectin immunofluorescence imaging, at 2 µM; inhibition: stronger effect = higher value; nuclei count: measured here: cell number, toxicity
[3] = DUSP6 inhibitors restoring Erk phosphorylation by chemical complementation, primary imaging in DUSP6-transfected HeLa (AID 609;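 active = compounds giving at least 50% inhibition in the cell-based MKP-3 phosphatase rescue imaging test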;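 as to inhibition: phospho-Erk level distribution per well compared with pooled transfected vehicle control wells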); conditions: HeLa MKP-3 transfected, phospho-Erk imaging KS statistic, at 10 µM, cells stimulated with TPA for 15 min
[4] = target: Dual specificity protein phosphatase 6 (Homo sapiens) (UniProt Q16828); assay: as above; conditions: HeLa MKP-3 transfected, phospho-Erk imaging KS statistic; at 10 µM; stronger effect = higher value; cells stimulated with TPA for 15 min
Sequence of Dual specificity protein phosphatase 6 (Homo sapiens) (Q16828 whole entry, looked up): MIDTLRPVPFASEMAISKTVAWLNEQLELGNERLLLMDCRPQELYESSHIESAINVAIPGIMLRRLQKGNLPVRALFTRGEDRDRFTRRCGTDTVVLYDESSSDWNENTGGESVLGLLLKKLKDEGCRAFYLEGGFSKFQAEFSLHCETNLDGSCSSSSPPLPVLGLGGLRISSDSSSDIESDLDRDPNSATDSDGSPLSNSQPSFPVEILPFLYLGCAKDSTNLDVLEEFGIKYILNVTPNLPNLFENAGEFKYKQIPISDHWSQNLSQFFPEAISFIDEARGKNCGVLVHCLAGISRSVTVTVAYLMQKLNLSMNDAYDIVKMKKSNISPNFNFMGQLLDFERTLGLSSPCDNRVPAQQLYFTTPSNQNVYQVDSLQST

[5] = target: Voltage-gated potassium channel subunit beta-2 (Rattus norvegicus) (UniProt P62483); assay: KvBeta enzyme negative modulators, primary screen, biochemical, NADPH fluorescence (AID 622;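 active = fluorescence slope higher than the sample average by over 3 SD, cut at about -0.22 in these data, passing the limit was not always enough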;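 also: slope of raw intensity against log time taken from 70 to 1610 s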); conditions: recombinant KvBeta, 4-cyanobenzaldehyde reduction, at 10 µM, stronger effect = higher value
Sequence of Voltage-gated potassium channel subunit beta-2 (Rattus norvegicus) (P62483 whole entry, looked up): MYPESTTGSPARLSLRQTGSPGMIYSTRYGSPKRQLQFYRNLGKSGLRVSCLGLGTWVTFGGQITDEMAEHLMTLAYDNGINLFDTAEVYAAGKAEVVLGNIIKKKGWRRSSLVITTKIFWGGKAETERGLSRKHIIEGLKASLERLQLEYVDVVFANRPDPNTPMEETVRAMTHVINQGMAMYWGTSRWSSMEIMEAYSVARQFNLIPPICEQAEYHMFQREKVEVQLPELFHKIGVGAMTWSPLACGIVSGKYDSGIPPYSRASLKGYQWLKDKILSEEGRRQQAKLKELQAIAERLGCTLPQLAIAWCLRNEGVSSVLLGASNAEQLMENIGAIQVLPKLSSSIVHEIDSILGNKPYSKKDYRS

[6] = target: Voltage-gated potassium channel subunit beta-2 (Rattus norvegicus) (UniProt P62483); assay: KvBeta positive modulators, primary screen, biochemical, NADPH fluorescence (AID 623); conditions: Recombinant KvBeta, NADPH fluorescence decrease slope, 10 min; at 10 µM; stronger effect = lower value;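 also: fluorescence intensity change per second fitted from 20 to 320 s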
[7] = target: Muscarinic acetylcholine receptor M4 (Homo sapiens) (UniProt P08173); assay: compounds altering M4/GIRK thallium flux, either direction, primary screen, M4 allosteric agonist project, cell-based, HEK293 M4/GIRK, BTC-AM (AID 625;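 active = fluorescence slope after compound addition differing from the mean of all tested samples at 99.7% confidence, mostly higher but some lower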;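 also: thallium influx through GIRK channels coupled to M4 in HEK293 cells with BTC-AM dye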); conditions: at 10 µM, actives lie on both sides
Sequence of Muscarinic acetylcholine receptor M4 (Homo sapiens) (P08173 whole entry, looked up): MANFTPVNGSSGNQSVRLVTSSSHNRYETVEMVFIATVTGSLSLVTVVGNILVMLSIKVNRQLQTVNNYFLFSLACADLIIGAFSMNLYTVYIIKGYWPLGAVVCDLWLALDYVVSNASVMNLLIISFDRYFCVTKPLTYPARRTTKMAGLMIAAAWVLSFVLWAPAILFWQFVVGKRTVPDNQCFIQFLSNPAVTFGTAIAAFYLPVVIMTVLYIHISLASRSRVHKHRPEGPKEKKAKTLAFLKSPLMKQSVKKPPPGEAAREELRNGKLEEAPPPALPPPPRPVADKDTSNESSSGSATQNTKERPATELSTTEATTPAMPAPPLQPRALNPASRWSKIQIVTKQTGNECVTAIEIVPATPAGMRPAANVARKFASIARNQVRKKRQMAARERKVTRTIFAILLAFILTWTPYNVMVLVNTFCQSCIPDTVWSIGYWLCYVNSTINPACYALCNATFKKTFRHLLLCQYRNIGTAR
Summary of the method: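 Material: M4/GIRK1/GIRK2 stable HEK293 cell line. Medium: pH 7.3 thallium assay buffer. Dosing: single compound concentration, 10 µM final. Schedule: 1 h dye loading, 2 min kinetic read. Measured by: kinetic fluorescence with BTC-AM dye. Read-out: post-addition slope, 15–24 s, of baseline-normalized fluorescence. Benchmarks: carbachol and DMSO controls.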

[8] = inhibitors of larval lipid processing in zebrafish, primary screen, whole organism, PED6 fluorescence, gall bladder and intestine (AID 686;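 active = a full or partial loss of lipid-probe fluorescence in the fish gall bladder, intestine or both, judged by eye; inactive = no fluorescence loss, or compound toxic to the fish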;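 also: larvae 5 to 7 days old with five fish per well; signal comes from phospholipase A2 cleavage of quenched PED6 carried via bile; overnight exposure to compound and PED6 before scoring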); conditions: Zebrafish larvae PED6 lipid processing, fluorescence scoring; screened at 20 µM (by protocol)
Summary of the method: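 System: live zebrafish larvae aged 5-7 days, whole organism; measure: graded gall bladder and intestinal fluorescence inhibition per well; incubation: overnight exposure; reagent: ingested quenched lipid PED6 at 100 nM; signal: By-eye fluorescence microscopy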

[9] = inhibitors of Chlamydomonas gravitaxis, primary screen, whole organism, Chlamydomonas reinhardtii, WT vs cilia-less mutant, absorbance, 96-well (AID 463189;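 active = inhibition at or above 50% relative to wild type and mutant plate controls; inactive = inhibition below 50%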;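 also: 0% = wild type cc124 cells in DMSO and 100% = ciliumless bld1 mutant cells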); conditions: OD600 absorbance, 2 days, at 10 µM, stronger effect = higher value
[10] = measured here: cell density z-score
[11] = measured here: nuclear c-Myc green intensity z-score
[12] = measured here: nuclear pErk red intensity z-score, stronger effect = higher value

SMILES | cell count [1] | inhibition [1] | inhibition [2] | nuclei count [2] [%] | z-score [3, 10] | z-score [3, 11] | z-score [3, 12] | inhibition [4] | fluorescence slope [5] | NADPH fluorescence slope [6] | fluorescence slope [7] | outcome [8] | inhibition [9]
Cn1cccc1/C=N/n1cnnc1 | 561 | 0.9% (inactive) | -164% (inactive) | 130 | 0.378 | -0.4 | -0.934 | -4.59% (inactive) | -0.452 (inactive) | -0.000125 (inactive) | 0.0051 (inactive) | inactive | -1.85% (inactive)
CC(=O)Nc1ccc(NCC(O)COc2ccccc2)cc1 (stereo unspecified) | 374 | 6.4% (inactive) | 6.8% (inactive) | 81.4 | -1.13 | -0.751 | 0.509 | -2.59% (inactive) | -0.495 (inactive) | -6.3e-05 (inactive) | 0.00402 (inactive) | inactive | 22.2% (inactive)
COC(=O)c1ccccc1NC(=O)C1COc2ccccc2O1 (stereo unspecified) | 655 | -10% (inactive) | 1.5% (inactive) | 169 | 1.14 | -0.164 | -1.54 | -0.674% (inactive) | -0.465 (inactive) | -5.2e-05 (inactive) | 0.00637 (inactive) | inactive | 3.4% (inactive)
COc1ccccc1-c1c(C)oc2c(CN3CCN(C)CC3)c(O)ccc2c1=O | 672 | -0.2% (inactive) | -20.6% (inactive) | 150 | 0.0584 | -0.255 | -0.66 | 14.7% (inactive) | -0.0259 (inactive) | 1.6e-05 (inactive) | 0.00509 (inactive) | inactive | -5.96% (inactive)
C=C(C)CSc1nnc2n(C)c(=O)c3c4c(sc3n12)CCC4 | 334 | 8.5% (inactive) | -1.8% (inactive) | 118 | 1.02 | -0.186 | -0.897 | 15.4% (inactive) | -0.438 (inactive) | -0.000119 (inactive) | 0.00483 (inactive) | inactive | 41.8% (inactive)
CCSc1nc2sc3c(c2c2nnc(SCC(=O)NCc4ccco4)n12)CCCC3 | 550 | -5.1% (inactive) | -12.4% (inactive) | 178 | -0.011 | -1.17 | -1.17 | 1.9e-07% (inactive) | -0.399 (inactive) | -1.1e-05 (inactive) | 0.00576 (inactive) | inactive | 9.13% (inactive)
CCN(CC)CCCN1C(=O)C(=O)/C(=C(/O)c2ccc3c(c2)CC(C)O3)C1c1ccncc1 (stereo unspecified) | 613 | -2.6% (inactive) | -3.9% (inactive) | 154 | 1.2 | -0.776 | -1.04 | 19.4% (inactive) | -0.478 (inactive) | -4.1e-05 (inactive) | 0.00593 (inactive) | inactive | 17% (inactive)
COCCCNC(=O)c1c(N)n(/N=C/c2cccnc2)c2nc3ccccc3nc12 | 719 | 4.4% (inactive) | 0.4% (inactive) | 113 | -0.256 | 0.735 | 2.99 | 4.25% (inactive) | -0.253 (inactive) | -3.5e-06 (inactive) | 0.00597 (inactive) | inactive | -6.04% (inactive)
Cc1cccc(NC(=O)c2c(C)cc(=O)oc2C)n1 | 522 | -1.7% (inactive) | 26.4% (inactive) | 170 | 0.944 | 0.403 | -0.669 | 7.93% (inactive) | -0.374 (inactive) | -3.7e-05 (inactive) | 0.00509 (inactive) | inactive | -9.96% (inactive)
Cc1ccccc1COc1ccc(/C(O)=C2/C(=O)C(=O)N(CCCn3ccnc3)C2c2ccco2)cc1 (stereo unspecified) | 642 | -2.1% (inactive) | -23.1% (inactive) | 171 | -1.5 | -0.323 | 2.13 | 9.37% (inactive) | -0.48 (inactive) | -0.00012 (inactive) | 0.00521 (inactive) | inactive | 13.6% (inactive)
CN(C)CCCNCCCCNC(=O)/C=N/O | 458 | 3.8% (inactive) | -56.6% (inactive) | 143 | -0.174 | -0.575 | 1.08 | 17.7% (inactive) | -0.441 (inactive) | -3.9e-05 (inactive) | 0.00523 (inactive) | inactive | 6.6% (inactive)
CCCC(CCC(=O)Nc1ccc(C(=O)OC)cc1)C(=O)O (stereo unspecified) | 402 | -5.3% (inactive) | -85.5% (inactive) | 145 | 0.89 | -1.82 | 0.0137 | 26.5% (inactive) | -0.445 (inactive) | -8.7e-05 (inactive) | 0.00528 (inactive) | inactive | -1.65% (inactive)
CN(C)CCCn1c(NC(=O)C2CCCCC2)nc2ccccc21 | 672 | 9.7% (inactive) | -32.4% (inactive) | 112 | 0.036 | -0.199 | -1.54 | -3.95% (inactive) | -0.437 (inactive) | -3.5e-05 (inactive) | 0.00538 (inactive) | inactive | -0.148% (inactive)
CC(=O)NCC(=O)OCN1C(=O)c2ccccc2C1=O | 520 | -8.8% (inactive) | -105% (inactive) | 154 | 0.466 | -1.64 | -0.405 | 15.9% (inactive) | -0.376 (inactive) | 7.5e-06 (inactive) | 0.00573 (inactive) | inactive | 20% (inactive)
N#Cc1nc(-c2cccs2)oc1NCc1ccc2c(c1)OCO2 | 624 | -4.4% (inactive) | -132% (inactive) | 157 | -0.376 | -0.933 | 0.595 | 7.83% (inactive) | -0.404 (inactive) | -1.3e-05 (inactive) | 0.00406 (inactive) | inactive | 30.7% (inactive)
CC(O)CNc1nc2c(c(=O)n(C)c(=O)n2C)n1CCc1ccccc1 (stereo unspecified) | 710 | -2.3% (inactive) | -92.1% (inactive) | 180 | 0.422 | -1.99 | 1.04 | 5.95% (inactive) | -0.464 (inactive) | -0.000209 (active) | 0.00739 (inactive) | inactive | 23% (inactive)
CCC1SC2=NC(C)=C(C(=O)OCCOC)C(c3ccc(C(=O)OC)cc3)N2C1=O (stereo unspecified) | 441 | -11.9% (inactive) | -71.6% (inactive) | 154 | 0.414 | -0.811 | -0.806 | -2.29% (inactive) | -0.411 (inactive) | -4.9e-05 (inactive) | 0.0052 (inactive) | inactive | 6.13% (inactive)
CC(NC(=O)NCCCn1ccnc1)(C(F)(F)F)C(F)(F)F | 679 | 2.1% (inactive) | -67.3% (inactive) | 166 | -0.846 | -0.74 | 0.188 | -13.3% (inactive) | -0.438 (inactive) | -5.8e-05 (inactive) | 0.005 (inactive) | inactive | 0.921% (inactive)
CCC(NC(=O)Nn1cnnc1)(C(F)(F)F)C(F)(F)F | 726 | 3.1% (inactive) | -59.3% (inactive) | 185 | -0.283 | -1.06 | 1.12 | 1.98% (inactive) | -0.49 (inactive) | -6.6e-05 (inactive) | 0.00453 (inactive) | inactive | 19.5% (inactive)
CCOC(=O)C1=C(C)OC(N)=C(C#N)C1c1cc2ccccc2nc1N1CCCCC1 (stereo unspecified) | 619 | -8.2% (inactive) | -33.5% (inactive) | 181 | -0.314 | 0.189 | 0.368 | -14.6% (inactive) | -0.315 (inactive) | -8.1e-06 (inactive) | 0.00507 (inactive) | inactive | 37.2% (inactive)
O=C1C2ON(c3ccccc3)C(c3cccnc3)C2C(=O)N1c1ccc(Cl)c(Cl)c1 (stereo unspecified) | 666 | -5.7% (inactive) | -61.8% (inactive) | 147 | -0.87 | 0.124 | -0.00603 | -5.62% (inactive) | -0.479 (inactive) | -2.8e-05 (inactive) | 0.00562 (inactive) | inactive | 11.2% (inactive)
CCc1nc(NCC2CCCO2)c(C#N)c2c1COC(C)(C)C2 (stereo unspecified) | 550 | -12.7% (inactive) | 2% (inactive) | 127 | -0.137 | -0.0587 | 0.863 | 1.9e-07% (inactive) | -0.316 (inactive) | -4e-05 (inactive) | 0.00695 (inactive) | inactive | -12.9% (inactive)
COCCCNC(=O)c1c(N)n(/N=C/c2ccccn2)c2nc3ccccc3nc12 | 736 | 7.3% (inactive) | 5.4% (inactive) | 148 | 0.26 | 1.28 | 1.17 | -1.12% (inactive) | -0.424 (inactive) | -5.6e-05 (inactive) | 0.00553 (inactive) | inactive | 82.5% (active)
Cn1c(=O)c2c(nc(N3CCC(C(N)=O)CC3)n2CCSc2nc3ccccc3s2)n(C)c1=O | 657 | -10.1% (inactive) | -52% (inactive) | 183 | 0.335 | 0.459 | -0.422 | 7.42% (inactive) | -0.431 (inactive) | -6.4e-05 (inactive) | 0.00515 (inactive) | inactive | 21.2% (inactive)
O=C(CSc1nc2ccccc2c(=O)n1CC1CCCCC1)N1CCOCC1 | 369 | -5.3% (inactive) | -6.6% (inactive) | 136 | -0.271 | -0.657 | -0.609 | 7.42% (inactive) | -0.465 (inactive) | -8.1e-05 (inactive) | 0.00433 (inactive) | inactive | -8.49% (inactive)
COc1cccc(C2C(C(=O)c3sc(C)nc3C)=C(O)C(=O)N2CCN2CCOCC2)c1OC (stereo unspecified) | 403 | -3.3% (inactive) | -65.8% (inactive) | 140 | -0.517 | 0.521 | 0.668 | 18.2% (inactive) | -0.47 (inactive) | -0.000114 (inactive) | 0.00521 (inactive) | inactive | 4.67% (inactive)
Cc1cccc(-n2ncc3c(NCCN4CCOCC4)ncnc32)c1 | 596 | -8.2% (inactive) | 0.1% (inactive) | 156 | -0.984 | 1.25 | -0.89 | -2.59% (inactive) | -0.397 (inactive) | -2.6e-05 (inactive) | 0.00826 (inactive) | inactive | 34% (inactive)
